# Results as given in ChEMBL document CHEMBL1671716, “Antimicrobial susceptibility patterns for recent clinical isolates of anaerobic bacteria in South Korea” (2010).
# Tested on: Bacteroides fragilis
# Assay: Antimicrobial activity against Bacteroides fragilis assessed as percent susceptible isolates after 48 hrs by agar dilution method
# Type: functional
row,Compound,Activity
1,COc1c(N2C[C@@H]3CCCN[C@@H]3C2)c(F)cc2c(=O)c(C(=O)O)cn(C3CC3)c12 [MOXIFLOXACIN],84%

# Tested on: Bacteroides thetaiotaomicron
# Assay: Antimicrobial activity against Bacteroides thetaiotaomicron assessed as percent resistant isolates after 48 hrs by agar dilution method
# Type: functional
# Outline: (§1)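 CLSI agar dilution on recent Korean clinical anaerobe isolates. Inoculum 10^5 CFU per spot by replicator. Plates incubated in an anaerobic chamber at 37°C for 48 h. For piperacillin plus tazobactam, tazobactam was held constant at 4 μg/ml. Resistance and susceptibility rates derived from MICs.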
row,Compound,Activity
1,COc1c(N2C[C@@H]3CCCN[C@@H]3C2)c(F)cc2c(=O)c(C(=O)O)cn(C3CC3)c12 [MOXIFLOXACIN],18%

# Tested on: Bacteroides caccae
# Assay: Antimicrobial activity against Bacteroides caccae assessed as percent resistant isolates after 48 hrs by agar dilution method
# Type: functional
# Outline: as §1
row,Compound,Activity
1,COc1c(N2C[C@@H]3CCCN[C@@H]3C2)c(F)cc2c(=O)c(C(=O)O)cn(C3CC3)c12 [MOXIFLOXACIN],18%

# Tested on: Parabacteroides distasonis
# Assay: Antimicrobial activity against Bacteroides distasonis assessed as percent susceptible isolates after 48 hrs by agar dilution method
# Type: functional
row,Compound,Activity
1,COc1c(N2C[C@@H]3CCCN[C@@H]3C2)c(F)cc2c(=O)c(C(=O)O)cn(C3CC3)c12 [MOXIFLOXACIN],72%

# Tested on: Parabacteroides distasonis
# Assay: Antimicrobial activity against Bacteroides distasonis assessed as percent resistant isolates after 48 hrs by agar dilution method
# Type: functional
# Outline: as §1
row,Compound,Activity
1,COc1c(N2C[C@@H]3CCCN[C@@H]3C2)c(F)cc2c(=O)c(C(=O)O)cn(C3CC3)c12 [MOXIFLOXACIN],18%

# Tested on: Phocaeicola vulgatus
# Assay: Antimicrobial activity against Bacteroides vulgatus assessed as percent resistant isolates after 48 hrs by agar dilution method
# Type: functional
# Outline: as §1
row,Compound,Activity
1,COc1c(N2C[C@@H]3CCCN[C@@H]3C2)c(F)cc2c(=O)c(C(=O)O)cn(C3CC3)c12 [MOXIFLOXACIN],18%

# Tested on: Bacteroides ovatus
# Assay: Antimicrobial activity against Bacteroides ovatus assessed as percent susceptible isolates after 48 hrs by agar dilution method
# Type: functional
row,Compound,Activity
1,COc1c(N2C[C@@H]3CCCN[C@@H]3C2)c(F)cc2c(=O)c(C(=O)O)cn(C3CC3)c12 [MOXIFLOXACIN],72%

# Tested on: Bacteroides ovatus
# Assay: Antimicrobial activity against Bacteroides ovatus assessed as percent resistant isolates after 48 hrs by agar dilution method
# Type: functional
# Outline: as §1
row,Compound,Activity
1,COc1c(N2C[C@@H]3CCCN[C@@H]3C2)c(F)cc2c(=O)c(C(=O)O)cn(C3CC3)c12 [MOXIFLOXACIN],18%

# Tested on: Hoylesella oralis
# Assay: Antimicrobial activity against Prevotella oralis after 48 hrs by agar dilution method
# Type: functional
# Outline: (§2)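 CLSI agar dilution (M11-A7); inoculum 10^5 CFU applied by replicator; plates incubated anaerobically 48 h at 37°C. For piperacillin-tazobactam, tazobactam held constant at 4 μg/ml.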
Compound,MIC50,MIC90
COc1c(N2C[C@@H]3CCCN[C@@H]3C2)c(F)cc2c(=O)c(C(=O)O)cn(C3CC3)c12 [MOXIFLOXACIN],2 µg/mL,8 µg/mL

# Tested on: Prevotella intermedia
# Assay: Antimicrobial activity against Prevotella intermedia assessed as percent resistant isolates after 48 hrs by agar dilution method
# Type: functional
# Outline: as §1
row,Compound,Activity
1,COc1c(N2C[C@@H]3CCCN[C@@H]3C2)c(F)cc2c(=O)c(C(=O)O)cn(C3CC3)c12 [MOXIFLOXACIN],0%

# Tested on: Prevotella bivia
# Assay: Antimicrobial activity against Prevotella bivia assessed as percent resistant isolates after 48 hrs by agar dilution method
# Type: functional
# Outline: as §1
row,Compound,Activity
1,COc1c(N2C[C@@H]3CCCN[C@@H]3C2)c(F)cc2c(=O)c(C(=O)O)cn(C3CC3)c12 [MOXIFLOXACIN],11%

# Tested on: Prevotella buccae
# Assay: Antimicrobial activity against Prevotella buccae assessed as percent resistant isolates after 48 hrs by agar dilution method
# Type: functional, Segatella buccae
# Outline: as §1
row,Compound,Activity
1,COc1c(N2C[C@@H]3CCCN[C@@H]3C2)c(F)cc2c(=O)c(C(=O)O)cn(C3CC3)c12 [MOXIFLOXACIN],11%

# Tested on: Hoylesella oralis
# Assay: Antimicrobial activity against Prevotella oralis assessed as percent susceptible isolates after 48 hrs by agar dilution method
# Type: functional
# Outline: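 CLSI agar dilution MIC testing of clinical isolates. 10^5 CFU spotted by replicator, plates incubated 48 h at 37°C in an anaerobic chamber. Susceptibility rates derived from the MICs.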
row,Compound,Activity
1,COc1c(N2C[C@@H]3CCCN[C@@H]3C2)c(F)cc2c(=O)c(C(=O)O)cn(C3CC3)c12 [MOXIFLOXACIN],56%

# Tested on: Peptostreptococcus anaerobius
# Assay: Antimicrobial activity against Peptostreptococcus anaerobius after 48 hrs by agar dilution method
# Type: functional
# Outline: as §2
Compound,MIC50,MIC90
COc1c(N2C[C@@H]3CCCN[C@@H]3C2)c(F)cc2c(=O)c(C(=O)O)cn(C3CC3)c12 [MOXIFLOXACIN],0.125 µg/mL,0.25 µg/mL

# Tested on: Parvimonas micra
# Assay: Antimicrobial activity against Peptostreptococcus micros after 48 hrs by agar dilution method
# Type: functional
# Outline: as §2
Compound,MIC50,MIC90
COc1c(N2C[C@@H]3CCCN[C@@H]3C2)c(F)cc2c(=O)c(C(=O)O)cn(C3CC3)c12 [MOXIFLOXACIN],0.125 µg/mL,0.25 µg/mL

# Tested on: Peptostreptococcus anaerobius
# Assay: Antimicrobial activity against Peptostreptococcus anaerobius assessed as percent susceptible isolates after 48 hrs by agar dilution method
# Type: functional
# Outline: as §1
row,Compound,Activity
1,COc1c(N2C[C@@H]3CCCN[C@@H]3C2)c(F)cc2c(=O)c(C(=O)O)cn(C3CC3)c12 [MOXIFLOXACIN],92%

# Tested on: Anaerococcus prevotii
# Assay: Antimicrobial activity against Anaerococcus prevotii after 48 hrs by agar dilution method
# Type: functional
# Outline: (§3)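 MICs on clinical anaerobe isolates by the CLSI agar dilution method. Inoculum of 10^5 CFU applied with a Steers replicator. Plates incubated 48 h at 37°C in an anaerobic chamber.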
Compound,MIC50,MIC90
COc1c(N2C[C@@H]3CCCN[C@@H]3C2)c(F)cc2c(=O)c(C(=O)O)cn(C3CC3)c12 [MOXIFLOXACIN],0.25 µg/mL,8 µg/mL

# Tested on: Anaerococcus prevotii
# Assay: Antimicrobial activity against Anaerococcus prevotii assessed as percent susceptible isolates after 48 hrs by agar dilution method
# Type: functional
row,Compound,Activity
1,COc1c(N2C[C@@H]3CCCN[C@@H]3C2)c(F)cc2c(=O)c(C(=O)O)cn(C3CC3)c12 [MOXIFLOXACIN],87%

# Tested on: Anaerococcus prevotii
# Assay: Antimicrobial activity against Anaerococcus prevotii assessed as percent resistant isolates after 48 hrs by agar dilution method
# Type: functional
# Outline: as §1
row,Compound,Activity
1,COc1c(N2C[C@@H]3CCCN[C@@H]3C2)c(F)cc2c(=O)c(C(=O)O)cn(C3CC3)c12 [MOXIFLOXACIN],13%

# Tested on: Peptoniphilus asaccharolyticus
# Assay: Antimicrobial activity against Peptoniphilus asaccharolyticus assessed as percent susceptible isolates after 48 hrs by agar dilution method
# Type: functional
# Outline: as §2
row,Compound,Activity
1,COc1c(N2C[C@@H]3CCCN[C@@H]3C2)c(F)cc2c(=O)c(C(=O)O)cn(C3CC3)c12 [MOXIFLOXACIN],100%

# Tested on: Peptoniphilus asaccharolyticus
# Assay: Antimicrobial activity against Peptoniphilus asaccharolyticus assessed as percent resistant isolates after 48 hrs by agar dilution method
# Type: functional
# Outline: as §1
row,Compound,Activity
1,COc1c(N2C[C@@H]3CCCN[C@@H]3C2)c(F)cc2c(=O)c(C(=O)O)cn(C3CC3)c12 [MOXIFLOXACIN],0%

# Tested on: Finegoldia magna
# Assay: Antimicrobial activity against Finegoldia magna assessed as percent susceptible isolates after 48 hrs by agar dilution method
# Type: functional
# Outline: as §2
row,Compound,Activity
1,COc1c(N2C[C@@H]3CCCN[C@@H]3C2)c(F)cc2c(=O)c(C(=O)O)cn(C3CC3)c12 [MOXIFLOXACIN],60%

# Tested on: Finegoldia magna
# Assay: Antimicrobial activity against Finegoldia magna assessed as percent resistant isolates after 48 hrs by agar dilution method
# Type: functional
# Outline: as §1
row,Compound,Activity
1,COc1c(N2C[C@@H]3CCCN[C@@H]3C2)c(F)cc2c(=O)c(C(=O)O)cn(C3CC3)c12 [MOXIFLOXACIN],27%

# Tested on: Schaalia odontolytica
# Assay: Antimicrobial activity against Actinomyces odontolyticus after 48 hrs by agar dilution method
# Type: functional
# Outline: as §3
Compound,MIC50,MIC90
COc1c(N2C[C@@H]3CCCN[C@@H]3C2)c(F)cc2c(=O)c(C(=O)O)cn(C3CC3)c12 [MOXIFLOXACIN],1 µg/mL,2 µg/mL

# Tested on: Schaalia odontolytica
# Assay: Antimicrobial activity against Actinomyces odontolyticus assessed as percent susceptible isolates after 48 hrs by agar dilution method
# Type: functional
row,Compound,Activity
1,COc1c(N2C[C@@H]3CCCN[C@@H]3C2)c(F)cc2c(=O)c(C(=O)O)cn(C3CC3)c12 [MOXIFLOXACIN],92%

# Tested on: Schaalia odontolytica
# Assay: Antimicrobial activity against Actinomyces odontolyticus assessed as percent resistant isolates after 48 hrs by agar dilution method
# Type: functional
# Outline: as §1
row,Compound,Activity
1,COc1c(N2C[C@@H]3CCCN[C@@H]3C2)c(F)cc2c(=O)c(C(=O)O)cn(C3CC3)c12 [MOXIFLOXACIN],0%

# Tested on: Actinomyces israelii
# Assay: Antimicrobial activity against Actinomyces israelii assessed as percent susceptible isolates after 48 hrs by agar dilution method
# Type: functional
row,Compound,Activity
1,COc1c(N2C[C@@H]3CCCN[C@@H]3C2)c(F)cc2c(=O)c(C(=O)O)cn(C3CC3)c12 [MOXIFLOXACIN],92%

# Tested on: Actinomyces israelii
# Assay: Antimicrobial activity against Actinomyces israelii assessed as percent resistant isolates after 48 hrs by agar dilution method
# Type: functional
# Outline: as §1
row,Compound,Activity
1,COc1c(N2C[C@@H]3CCCN[C@@H]3C2)c(F)cc2c(=O)c(C(=O)O)cn(C3CC3)c12 [MOXIFLOXACIN],0%

# Tested on: Schaalia meyeri
# Assay: Antimicrobial activity against Actinomyces meyeri assessed as percent susceptible isolates after 48 hrs by agar dilution method
# Type: functional
row,Compound,Activity
1,COc1c(N2C[C@@H]3CCCN[C@@H]3C2)c(F)cc2c(=O)c(C(=O)O)cn(C3CC3)c12 [MOXIFLOXACIN],92%

# Tested on: Actinomyces naeslundii
# Assay: Antimicrobial activity against Actinomyces naeslundii after 48 hrs by agar dilution method
# Type: functional
# Outline: as §3
Compound,MIC50,MIC90
COc1c(N2C[C@@H]3CCCN[C@@H]3C2)c(F)cc2c(=O)c(C(=O)O)cn(C3CC3)c12 [MOXIFLOXACIN],1 µg/mL,2 µg/mL

# Tested on: Actinomyces naeslundii
# Assay: Antimicrobial activity against Actinomyces naeslundii assessed as percent susceptible isolates after 48 hrs by agar dilution method
# Type: functional
row,Compound,Activity
1,COc1c(N2C[C@@H]3CCCN[C@@H]3C2)c(F)cc2c(=O)c(C(=O)O)cn(C3CC3)c12 [MOXIFLOXACIN],92%

# Tested on: Bifidobacterium adolescentis
# Assay: Antimicrobial activity against Bifidobacterium adolescentis assessed as percent susceptible isolates after 48 hrs by agar dilution method
# Type: functional
row,Compound,Activity
1,COc1c(N2C[C@@H]3CCCN[C@@H]3C2)c(F)cc2c(=O)c(C(=O)O)cn(C3CC3)c12 [MOXIFLOXACIN],92%

# Tested on: Bifidobacterium adolescentis
# Assay: Antimicrobial activity against Bifidobacterium adolescentis assessed as percent resistant isolates after 48 hrs by agar dilution method
# Type: functional
# Outline: as §1
row,Compound,Activity
1,COc1c(N2C[C@@H]3CCCN[C@@H]3C2)c(F)cc2c(=O)c(C(=O)O)cn(C3CC3)c12 [MOXIFLOXACIN],15%

# Tested on: Bifidobacterium sp.
# Assay: Antimicrobial activity against Bifidobacterium sp. after 48 hrs by agar dilution method
# Type: functional
# Outline: as §3
Compound,MIC50,MIC90
COc1c(N2C[C@@H]3CCCN[C@@H]3C2)c(F)cc2c(=O)c(C(=O)O)cn(C3CC3)c12 [MOXIFLOXACIN],1 µg/mL,2 µg/mL

# Tested on: Bifidobacterium sp.
# Assay: Antimicrobial activity against Bifidobacterium sp. assessed as percent susceptible isolates after 48 hrs by agar dilution method
# Type: functional
# Outline: as §2
row,Compound,Activity
1,COc1c(N2C[C@@H]3CCCN[C@@H]3C2)c(F)cc2c(=O)c(C(=O)O)cn(C3CC3)c12 [MOXIFLOXACIN],92%

# Tested on: Bifidobacterium sp.
# Assay: Antimicrobial activity against Bifidobacterium sp. assessed as percent resistant isolates after 48 hrs by agar dilution method
# Type: functional
# Outline: as §1
row,Compound,Activity
1,COc1c(N2C[C@@H]3CCCN[C@@H]3C2)c(F)cc2c(=O)c(C(=O)O)cn(C3CC3)c12 [MOXIFLOXACIN],0%

# Tested on: Eggerthella lenta
# Assay: Antimicrobial activity against Eubacterium lentum after 48 hrs by agar dilution method
# Type: functional
# Outline: as §2
Compound,MIC50,MIC90
COc1c(N2C[C@@H]3CCCN[C@@H]3C2)c(F)cc2c(=O)c(C(=O)O)cn(C3CC3)c12 [MOXIFLOXACIN],1 µg/mL,2 µg/mL

# Tested on: Eubacterium sp.
# Assay: Antimicrobial activity against Eubacterium sp. assessed as percent susceptible isolates after 48 hrs by agar dilution method
# Type: functional
# Outline: as §2
row,Compound,Activity
1,COc1c(N2C[C@@H]3CCCN[C@@H]3C2)c(F)cc2c(=O)c(C(=O)O)cn(C3CC3)c12 [MOXIFLOXACIN],92%

# Tested on: Eubacterium sp.
# Assay: Antimicrobial activity against Eubacterium sp. assessed as percent resistant isolates after 48 hrs by agar dilution method
# Type: functional
# Outline: as §1
row,Compound,Activity
1,COc1c(N2C[C@@H]3CCCN[C@@H]3C2)c(F)cc2c(=O)c(C(=O)O)cn(C3CC3)c12 [MOXIFLOXACIN],0%
